In ChEMBL document CHEMBL1142406, “2-Heteroarylimino-5-benzylidene-4-thiazolidinones analogues of 2-thiazolylimino-5-benzylidene-4-thiazolidinones with antimicrobial activity: synthesis and structure-activity relationship” (2008):
Converted amounts (≈) assume the structure as drawn. The source made the active and inactive calls. The rule behind the calls is not given here.

Key:
Haemophilus influenzae = experiment: Antimicrobial activity against Haemophilus influenzae by broth dilution technique; format: functional
Outline: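 Haemophilus Test Medium broth dilution. Compounds in DMSO are added to final dilutions, with DMSO at most 1% v/v. MIC is the lowest concentration completely inhibiting growth.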

[1] = system: Staphylococcus epidermidis; experiment: Antimicrobial activity against penicillin-resistant Staphylococcus epidermidis by broth dilution technique; format: functional
Outline: (§1)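 Broth dilution in Mueller Hinton Broth with compounds predissolved in DMSO (at most 1% v/v). Final concentrations ranged from 100 to 0.0015, and the inoculum was 5.10⁴ bacteria/mL. Plates were incubated at 37 °C for 24 h. MIC was taken as the lowest concentration giving complete growth inhibition.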

[2] = system: Staphylococcus haemolyticus; experiment: Antimicrobial activity against Staphylococcus haemolyticus by broth dilution technique; format: functional
Outline: (§2)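 Broth dilution in Mueller Hinton Broth. Compounds are dissolved in DMSO (never above 1% v/v final) and serially diluted. MIC is the lowest concentration giving complete growth inhibition.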

Saccharomyces cerevisiae = experiment: Antimicrobial activity against Saccharomyces cerevisiae ATCC 9763 upto 100 ug/ml by broth dilution technique; format: functional, organism-based
Outline: (§3)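 Fungi are tested by Sabouraud Liquid Medium dilution. Compounds are in DMSO, with DMSO at most 1% v/v final. Inoculum is 1×10³ fungi/mL, incubated 48 h at 30 °C. MIC is the lowest concentration completely inhibiting growth. For MFC, 100 µL of clear mixtures is subcultured into 1 mL fresh medium and read after 48 h at 30 °C.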

Escherichia coli = experiment: Antimicrobial activity against Escherichia coli SPA27 upto 100 ug/ml by broth dilution technique; format: functional, organism-based; outline: as §2
Enterococcus faecium = experiment: Antimicrobial activity against Streptococcus faecium by broth dilution technique; format: functional; outline: as §2
Micrococcus luteus = experiment: Antimicrobial activity against Sarcina lutea by broth dilution technique; format: functional; outline: as §2
Enterococcus faecalis = experiment: Antimicrobial activity against Streptococcus faecalis by broth dilution technique; format: functional; outline: as §2
[3] = system: Staphylococcus epidermidis; experiment: Antimicrobial activity against Staphylococcus epidermidis ATCC 12228 by broth dilution technique
Streptococcus agalactiae = experiment: Antimicrobial activity against Streptococcus agalactiae by broth dilution technique; format: functional; outline: as §2
Staphylococcus aureus [4] = experiment: Antimicrobial activity against Staphylococcus aureus ATCC 25923 by broth dilution technique; format: functional; outline: as §2
Staphylococcus aureus [5] = experiment: Antimicrobial activity against penicillin-resistant Staphylococcus aureus by broth dilution technique; format: functional; outline: as §1
Priestia megaterium = experiment: Antimicrobial activity against Bacillus megaterium by broth dilution technique; format: functional; outline: as §2
Aspergillus niger = experiment: Antimicrobial activity against Aspergillus niger ATCC 6275 upto 100 ug/ml by broth dilution technique; format: functional, organism-based; outline: as §3
Bacillus subtilis = experiment: Antimicrobial activity against Bacillus subtilis ATCC 6633 by broth dilution technique; format: functional; outline: as §2
Bacillus thuringiensis = experiment: Antimicrobial activity against Bacillus thuringiensis var. kurstaki BGSC 4D1 by broth dilution technique; format: functional; settings: serovar kurstaki; outline: as §2
Streptococcus pyogenes = experiment: Antimicrobial activity against Streptococcus pyogenes by broth dilution technique; format: functional
Outline: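 Tryptose Phosphate Broth dilution. Compounds are dissolved in DMSO, with DMSO at most 1% v/v final. MIC is taken as the lowest concentration with complete growth inhibition.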

Candida tropicalis = experiment: Antimicrobial activity against Candida tropicalis ATCC 1369 upto 100 ug/ml by broth dilution technique; format: functional, organism-based; outline: as §3

Compound	MIC (Haemophilus influenzae)	MIC [1]	MIC [2]	Activity (Saccharomyces cerevisiae)	Activity (Escherichia coli)	MIC (Enterococcus faecium)	MIC (Micrococcus luteus)	MIC (Enterococcus faecalis)	MIC [3]	MIC (Streptococcus agalactiae)	MIC (Staphylococcus aureus [4])	MIC (Staphylococcus aureus [5])	MIC (Priestia megaterium)	Activity (Aspergillus niger)	MIC (Bacillus subtilis)	MIC (Bacillus thuringiensis)	MIC (Streptococcus pyogenes)	Activity (Candida tropicalis)
O=C1N/C(=N\c2nccs2)S/C1=C\c1cccc(Cl)c1	0.3 µg/mL (≈ 0.932 µM)	1.5 µg/mL (≈ 4.66 µM)	3 µg/mL (≈ 9.32 µM)	inactive	inactive	3 µg/mL (≈ 9.32 µM)	1.5 µg/mL (≈ 4.66 µM)	50 µg/mL (≈ 155 µM)	1.5 µg/mL (≈ 4.66 µM)	1.5 µg/mL (≈ 4.66 µM)	1.5 µg/mL (≈ 4.66 µM)	0.7 µg/mL (≈ 2.18 µM)	0.15 µg/mL (≈ 0.466 µM)	inactive	0.3 µg/mL (≈ 0.932 µM)	1.5 µg/mL (≈ 4.66 µM)	12 µg/mL (≈ 37.3 µM)	inactive
O=C1N/C(=N\c2nc3ccccc3s2)S/C1=C\c1ccccc1Cl	> 100 µg/mL	25 µg/mL (≈ 67.2 µM)	> 100 µg/mL	inactive	inactive	> 100 µg/mL	12 µg/mL (≈ 32.3 µM)	> 100 µg/mL	12 µg/mL (≈ 32.3 µM)	> 100 µg/mL	12 µg/mL (≈ 32.3 µM)	12 µg/mL (≈ 32.3 µM)	12 µg/mL (≈ 32.3 µM)	inactive	12 µg/mL (≈ 32.3 µM)	12 µg/mL (≈ 32.3 µM)	25 µg/mL (≈ 67.2 µM)	inactive
COc1ccc(/C=C2\S/C(=N\c3nsc4ccccc34)NC2=O)cc1	> 100 µg/mL	–	–	inactive	inactive	–	–	–	–	–	> 100 µg/mL	–	–	inactive	> 100 µg/mL	–	–	inactive
O=C1N/C(=N\c2nccs2)S/C1=C\c1ccc([N+](=O)[O-])cc1	0.3 µg/mL (≈ 0.903 µM)	6 µg/mL (≈ 18.1 µM)	6 µg/mL (≈ 18.1 µM)	inactive	inactive	> 100 µg/mL	3 µg/mL (≈ 9.03 µM)	> 100 µg/mL	6 µg/mL (≈ 18.1 µM)	1.5 µg/mL (≈ 4.51 µM)	3 µg/mL (≈ 9.03 µM)	1.5 µg/mL (≈ 4.51 µM)	0.7 µg/mL (≈ 2.11 µM)	inactive	1.5 µg/mL (≈ 4.51 µM)	1.5 µg/mL (≈ 4.51 µM)	> 100 µg/mL	inactive
O=C1N/C(=N/c2nsc3ccccc23)S/C1=C\c1ccccc1	> 100 µg/mL	–	–	inactive	inactive	–	–	–	–	–	> 100 µg/mL	–	–	inactive	> 100 µg/mL	–	–	inactive
O=C1N/C(=N/c2nsc3ccccc23)S/C1=C\c1ccccc1Cl	> 100 µg/mL	–	–	inactive	inactive	–	–	–	–	–	> 100 µg/mL	–	–	inactive	> 100 µg/mL	–	–	inactive
O=C1N/C(=N/c2nsc3ccccc23)S/C1=C\c1cccc([N+](=O)[O-])c1	3 µg/mL (≈ 7.84 µM)	> 100 µg/mL	> 100 µg/mL	inactive	inactive	> 100 µg/mL	> 100 µg/mL	> 100 µg/mL	> 100 µg/mL	> 100 µg/mL	> 100 µg/mL	> 100 µg/mL	0.7 µg/mL (≈ 1.83 µM)	inactive	> 100 µg/mL	1.5 µg/mL (≈ 3.92 µM)	> 100 µg/mL	inactive
O=C1N/C(=N\c2nccs2)S/C1=C\c1ccccc1	0.7 µg/mL (≈ 2.44 µM)	50 µg/mL (≈ 174 µM)	6 µg/mL (≈ 20.9 µM)	inactive	inactive	25 µg/mL (≈ 87 µM)	3 µg/mL (≈ 10.4 µM)	25 µg/mL (≈ 87 µM)	6 µg/mL (≈ 20.9 µM)	3 µg/mL (≈ 10.4 µM)	3 µg/mL (≈ 10.4 µM)	25 µg/mL (≈ 87 µM)	0.7 µg/mL (≈ 2.44 µM)	inactive	0.7 µg/mL (≈ 2.44 µM)	3 µg/mL (≈ 10.4 µM)	> 100 µg/mL	inactive
COc1cc(/C=C2\S/C(=N/c3nc4ccccc4s3)NC2=O)ccc1O	> 100 µg/mL	12 µg/mL (≈ 31.3 µM)	> 100 µg/mL	inactive	inactive	> 100 µg/mL	12 µg/mL (≈ 31.3 µM)	> 100 µg/mL	6 µg/mL (≈ 15.6 µM)	> 100 µg/mL	6 µg/mL (≈ 15.6 µM)	6 µg/mL (≈ 15.6 µM)	12 µg/mL (≈ 31.3 µM)	inactive	> 100 µg/mL	6 µg/mL (≈ 15.6 µM)	> 100 µg/mL	inactive
O=C1N/C(=N\c2nccs2)S/C1=C\c1ccccc1[N+](=O)[O-]	0.7 µg/mL (≈ 2.11 µM)	25 µg/mL (≈ 75.2 µM)	12 µg/mL (≈ 36.1 µM)	inactive	inactive	25 µg/mL (≈ 75.2 µM)	12 µg/mL (≈ 36.1 µM)	50 µg/mL (≈ 150 µM)	12 µg/mL (≈ 36.1 µM)	12 µg/mL (≈ 36.1 µM)	6 µg/mL (≈ 18.1 µM)	3 µg/mL (≈ 9.03 µM)	3 µg/mL (≈ 9.03 µM)	inactive	6 µg/mL (≈ 18.1 µM)	6 µg/mL (≈ 18.1 µM)	25 µg/mL (≈ 75.2 µM)	inactive
O=C1N/C(=N/c2nsc3ccccc23)S/C1=C\c1ccccc1[N+](=O)[O-]	1.5 µg/mL (≈ 3.92 µM)	> 100 µg/mL	> 100 µg/mL	inactive	inactive	> 100 µg/mL	> 100 µg/mL	100 µg/mL (≈ 261 µM)	> 100 µg/mL	> 100 µg/mL	3 µg/mL (≈ 7.84 µM)	50 µg/mL (≈ 131 µM)	> 100 µg/mL	inactive	> 100 µg/mL	3 µg/mL (≈ 7.84 µM)	> 100 µg/mL	inactive
COc1cc(/C=C2\S/C(=N\c3nsc4ccccc34)NC2=O)ccc1O	> 100 µg/mL	–	–	inactive	inactive	–	–	–	–	–	> 100 µg/mL	–	–	inactive	> 100 µg/mL	–	–	inactive
O=C1N/C(=N\c2nc3ccccc3s2)S/C1=C\c1ccccc1[N+](=O)[O-]	> 100 µg/mL	–	–	inactive	inactive	–	–	–	–	–	> 100 µg/mL	–	–	inactive	> 100 µg/mL	–	–	inactive
O=C1CSC(Nc2nccs2)=N1	1.5 µg/mL (≈ 7.53 µM)	–	–	inactive	inactive	–	–	–	–	–	> 100 µg/mL	–	–	inactive	50 µg/mL (≈ 251 µM)	–	–	inactive
